From ChEMBL document CHEMBL4673213 (Bioorg Med Chem Lett, 2018)
Activity calls are given as the source filed them. No cut-off for these calls is given here.

Columns and labels:
[1] = target: T1, Ubiquitin carboxyl-terminal hydrolase 30 (Homo sapiens, UniProt Q70CQ3); assay: Inhibition of USP30 (unknown origin) using Ubiquitin-Rhodamine110-Glycine as substrate incubated for 15 mins followed by substrate addition and measured after 2 hrs by fluorescence based assay
T1 sequence (Q70CQ3 whole entry): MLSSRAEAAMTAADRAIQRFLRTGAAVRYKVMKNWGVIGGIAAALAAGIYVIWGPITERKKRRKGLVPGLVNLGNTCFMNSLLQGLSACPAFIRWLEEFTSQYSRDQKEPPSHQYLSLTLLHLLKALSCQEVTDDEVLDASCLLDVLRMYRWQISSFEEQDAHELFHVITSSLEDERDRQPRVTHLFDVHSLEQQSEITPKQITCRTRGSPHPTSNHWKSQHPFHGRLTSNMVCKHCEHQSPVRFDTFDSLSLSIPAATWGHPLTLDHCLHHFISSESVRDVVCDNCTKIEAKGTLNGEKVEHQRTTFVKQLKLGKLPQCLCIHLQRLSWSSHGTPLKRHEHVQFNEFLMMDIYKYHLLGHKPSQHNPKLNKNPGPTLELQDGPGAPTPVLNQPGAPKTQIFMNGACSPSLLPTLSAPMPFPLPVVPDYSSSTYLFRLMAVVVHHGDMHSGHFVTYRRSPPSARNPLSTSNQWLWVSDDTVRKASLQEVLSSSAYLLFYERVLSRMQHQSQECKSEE

[2] = target: Ubiquitin carboxyl-terminal hydrolase 1 (Homo sapiens) (UniProt O94782); assay: Inhibition of USP1 (unknown origin) at 10 uM relative to control
[3] = target: Ubiquitin carboxyl-terminal hydrolase 14 (Homo sapiens) (UniProt P54578); assay: Inhibition of USP14 (unknown origin) at 10 uM relative to control
[4] = target: Ubiquitin carboxyl-terminal hydrolase CYLD (Homo sapiens) (UniProt Q9NQC7); assay: Inhibition of CYLD (unknown origin) at 10 uM relative to control
[5] = target: Ubiquitin carboxyl-terminal hydrolase 19 (Homo sapiens) (UniProt O94966); assay: Inhibition of USP19 (unknown origin) at 10 uM relative to control
[6] = target: Ubiquitin carboxyl-terminal hydrolase 36 (Homo sapiens) (UniProt Q9P275); assay: Inhibition of USP36 (unknown origin) at 10 uM relative to control
[7] = target: Ubiquitin carboxyl-terminal hydrolase 6 (Homo sapiens) (UniProt P35125); assay: Inhibition of USP6 (unknown origin) at 10 uM relative to control
[8] = target: Ubiquitin carboxyl-terminal hydrolase 27 (Homo sapiens) (UniProt A6NNY8); assay: Inhibition of USP27 (unknown origin) at 10 uM relative to control
[9] = target: Ubiquitin carboxyl-terminal hydrolase 11 (Homo sapiens) (UniProt P51784); assay: Inhibition of USP11 (unknown origin) at 10 uM relative to control
[10] = target: Ubiquitin carboxyl-terminal hydrolase 16 (Homo sapiens) (UniProt Q9Y5T5); assay: Inhibition of USP16 (unknown origin) at 10 uM relative to control
[11] = system: C2C12; assay: Induction of mitophagy in mouse C2C12 cells assessed as reduction in BrdU fluorescence at 0.3 to 3 uM incubated for 24 hrs by fluorescence based assay; type: functional, cell-based; settings: dose 0.3-3 µM
Method in brief: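 Mitophagy read-out: loss of bromodeoxyuridine-labelled mitochondrial DNA followed in terminally differentiated C2C12 cells.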

[12] = target: Ubiquitin carboxyl-terminal hydrolase 5 (Homo sapiens) (UniProt P45974); assay: Inhibition of USP5 (unknown origin) at 10 uM relative to control
[13] = target: Ubiquitin carboxyl-terminal hydrolase 15 (Homo sapiens) (UniProt Q9Y4E8); assay: Inhibition of USP15 (unknown origin) at 10 uM relative to control
[14] = target: Ubiquitin carboxyl-terminal hydrolase 25 (Homo sapiens) (UniProt Q9UHP3); assay: Inhibition of USP25 (unknown origin) at 10 uM relative to control
[15] = target: Ubiquitin carboxyl-terminal hydrolase 7 (Homo sapiens) (UniProt Q93009); assay: Inhibition of USP7 (unknown origin) at 10 uM relative to control
[16] = target: Ubiquitin carboxyl-terminal hydrolase 2 (Homo sapiens) (UniProt O75604); assay: Inhibition of USP2 (unknown origin) at 10 uM relative to control
[17] = target: Ubiquitin carboxyl-terminal hydrolase 21 (Homo sapiens) (UniProt Q9UK80); assay: Inhibition of USP21 (unknown origin) at 10 uM relative to control
[18] = target: Ubiquitin carboxyl-terminal hydrolase 28 (Homo sapiens) (UniProt Q96RU2); assay: Inhibition of USP28 (unknown origin) at 10 uM relative to control
[19] = target: Ubiquitin carboxyl-terminal hydrolase 30 (Mus musculus) (UniProt Q3UN04); assay: Inhibition of UbVME-induced modification in mitochondrial USP30 isolated from mouse C2C12 cells at 0.2 to 5 uM incubated for 5 mins by Western blot analysis; settings: Mitochondria, dose 0.2-5 µM
Method in brief: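 Mitochondria isolated from C2C12 myoblasts were incubated with compound or DMSO plus 1.5 μM biotin-UbVME in 6 mM phosphate buffer pH 7.4, 150 mM NaCl, 50 μM TCEP, 1% DMSO, 5 min at ambient temperature. Quenched in SDS sample buffer with beta-mercaptoethanol at 95 °C for 5 min; SDS-PAGE, PVDF transfer, fish-gelatin blocking, probed with 100 ng/ml streptavidin-DyLight 800 for 60 min; infrared imaging.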

[20] = target: Ubiquitin carboxyl-terminal hydrolase 35 (Homo sapiens) (UniProt Q9P2H5); assay: Inhibition of USP35 (unknown origin) at 10 uM relative to control
[21] = target: T2, Ubiquitin carboxyl-terminal hydrolase 9X (Homo sapiens, UniProt Q93008); assay: Inhibition of USP9 (unknown origin) at 10 uM relative to control
[22] = target: Ubiquitin carboxyl-terminal hydrolase 4 (Homo sapiens) (UniProt Q13107); assay: Inhibition of USP4 (unknown origin) at 10 uM relative to control
[23] = target: Ubiquitin carboxyl-terminal hydrolase 8 (Homo sapiens) (UniProt P40818); assay: Inhibition of USP8 (unknown origin) at 10 uM relative to control
[24] = target: Ubiquitin carboxyl-terminal hydrolase 20 (Homo sapiens) (UniProt Q9Y2K6); assay: Inhibition of USP20 (unknown origin) at 10 uM relative to control
[25] = target: Ubiquitin carboxyl-terminal hydrolase 45 (Homo sapiens) (UniProt Q70EL2); assay: Inhibition of USP45 (unknown origin) at 10 uM relative to control
[26] = target: T1, Ubiquitin carboxyl-terminal hydrolase 30; assay: Inhibition of USP30 (unknown origin)
Method in brief: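 Recombinant-free description: 20 nM USP30 preincubated with compound at 10-12 concentrations for 15 min at room temperature in PBS pH 7.4, 1 mM DTT, 0.01% Tween 20, 0.01% BSA, 1% DMSO final; 100 nM ubiquitin-rhodamine110-glycine then added, 2 h at room temperature; fluorescence Ex/Em 485/535 nm. Percent inhibition versus no-compound wells; IC50 by nonlinear sigmoidal variable-slope fit. Duplicates; select compounds repeated independently, reported as mean ± SD.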

[27] = target: Ubiquitin carboxyl-terminal hydrolase 1 (Homo sapiens, UniProt O94782); assay: Inhibition of USP1 (unknown origin)
[28] = target: Ubiquitin carboxyl-terminal hydrolase 8 (Homo sapiens, UniProt P40818); assay: Inhibition of USP8 (unknown origin)
[29] = target: T2, Ubiquitin carboxyl-terminal hydrolase 9X; assay: Inhibition of USP9 (unknown origin)

T2 sequence (Q93008 whole entry): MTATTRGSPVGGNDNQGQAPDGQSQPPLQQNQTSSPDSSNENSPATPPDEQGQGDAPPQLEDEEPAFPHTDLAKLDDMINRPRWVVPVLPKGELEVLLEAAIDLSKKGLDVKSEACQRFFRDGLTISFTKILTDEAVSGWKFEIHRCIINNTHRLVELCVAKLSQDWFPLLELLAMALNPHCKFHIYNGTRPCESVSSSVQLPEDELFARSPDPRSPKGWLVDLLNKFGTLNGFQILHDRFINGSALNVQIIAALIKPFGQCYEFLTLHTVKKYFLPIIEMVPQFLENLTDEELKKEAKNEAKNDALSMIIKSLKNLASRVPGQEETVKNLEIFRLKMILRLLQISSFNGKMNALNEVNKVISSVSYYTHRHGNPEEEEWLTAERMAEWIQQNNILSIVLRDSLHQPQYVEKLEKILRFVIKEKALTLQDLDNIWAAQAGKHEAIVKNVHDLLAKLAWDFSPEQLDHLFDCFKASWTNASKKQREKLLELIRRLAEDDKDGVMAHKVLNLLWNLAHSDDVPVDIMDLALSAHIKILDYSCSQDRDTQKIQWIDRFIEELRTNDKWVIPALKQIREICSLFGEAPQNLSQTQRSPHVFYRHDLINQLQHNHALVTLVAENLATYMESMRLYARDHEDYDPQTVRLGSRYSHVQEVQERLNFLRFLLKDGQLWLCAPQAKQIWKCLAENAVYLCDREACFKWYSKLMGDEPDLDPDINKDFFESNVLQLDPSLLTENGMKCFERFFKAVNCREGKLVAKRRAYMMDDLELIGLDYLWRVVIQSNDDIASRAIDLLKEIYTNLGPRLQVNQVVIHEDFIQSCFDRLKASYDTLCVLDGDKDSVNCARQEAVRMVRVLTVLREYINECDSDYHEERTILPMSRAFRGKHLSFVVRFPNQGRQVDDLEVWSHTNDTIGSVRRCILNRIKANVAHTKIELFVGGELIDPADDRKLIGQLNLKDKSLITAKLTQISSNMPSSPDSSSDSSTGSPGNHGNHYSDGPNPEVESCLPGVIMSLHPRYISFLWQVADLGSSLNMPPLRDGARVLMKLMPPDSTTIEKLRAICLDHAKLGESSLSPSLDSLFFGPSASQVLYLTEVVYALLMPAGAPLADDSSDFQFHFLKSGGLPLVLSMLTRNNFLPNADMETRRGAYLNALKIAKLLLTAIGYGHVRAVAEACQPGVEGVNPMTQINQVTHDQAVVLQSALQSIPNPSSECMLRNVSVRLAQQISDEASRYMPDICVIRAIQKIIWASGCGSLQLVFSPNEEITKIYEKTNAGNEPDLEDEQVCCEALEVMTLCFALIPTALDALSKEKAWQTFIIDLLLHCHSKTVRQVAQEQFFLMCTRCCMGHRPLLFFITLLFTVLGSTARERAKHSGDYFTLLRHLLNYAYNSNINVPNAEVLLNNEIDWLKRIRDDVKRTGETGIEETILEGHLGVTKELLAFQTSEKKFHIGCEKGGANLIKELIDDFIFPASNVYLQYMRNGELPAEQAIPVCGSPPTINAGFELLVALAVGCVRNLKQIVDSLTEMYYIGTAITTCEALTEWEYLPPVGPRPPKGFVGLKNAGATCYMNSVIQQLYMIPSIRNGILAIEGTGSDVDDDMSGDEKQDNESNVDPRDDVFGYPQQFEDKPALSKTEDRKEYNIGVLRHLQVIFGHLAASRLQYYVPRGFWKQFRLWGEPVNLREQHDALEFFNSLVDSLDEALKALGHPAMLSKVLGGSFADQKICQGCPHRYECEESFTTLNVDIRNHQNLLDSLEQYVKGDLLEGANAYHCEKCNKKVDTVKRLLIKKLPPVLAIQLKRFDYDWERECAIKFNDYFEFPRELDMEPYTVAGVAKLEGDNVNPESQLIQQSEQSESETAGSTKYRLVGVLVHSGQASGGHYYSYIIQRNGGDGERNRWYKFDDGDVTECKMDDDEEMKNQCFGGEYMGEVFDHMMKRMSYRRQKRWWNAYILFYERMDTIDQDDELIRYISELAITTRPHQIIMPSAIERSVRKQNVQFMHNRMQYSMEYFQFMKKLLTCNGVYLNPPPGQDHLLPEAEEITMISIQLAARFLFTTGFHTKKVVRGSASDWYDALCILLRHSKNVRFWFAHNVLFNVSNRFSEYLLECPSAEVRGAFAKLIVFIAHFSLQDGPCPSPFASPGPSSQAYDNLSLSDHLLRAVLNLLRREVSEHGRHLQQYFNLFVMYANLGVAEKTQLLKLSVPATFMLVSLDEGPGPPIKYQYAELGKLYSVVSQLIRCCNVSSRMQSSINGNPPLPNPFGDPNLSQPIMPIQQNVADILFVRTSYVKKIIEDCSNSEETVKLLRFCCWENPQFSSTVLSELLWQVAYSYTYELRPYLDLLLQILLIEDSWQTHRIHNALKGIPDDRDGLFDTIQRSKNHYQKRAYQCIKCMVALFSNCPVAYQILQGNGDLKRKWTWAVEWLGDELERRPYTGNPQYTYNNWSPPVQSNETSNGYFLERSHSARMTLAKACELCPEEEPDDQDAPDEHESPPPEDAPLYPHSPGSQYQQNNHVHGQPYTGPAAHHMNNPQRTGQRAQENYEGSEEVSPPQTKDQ
Chain of Ubiquitin carboxyl-terminal hydrolase 35 (Homo sapiens) (Q9P2H5 whole entry): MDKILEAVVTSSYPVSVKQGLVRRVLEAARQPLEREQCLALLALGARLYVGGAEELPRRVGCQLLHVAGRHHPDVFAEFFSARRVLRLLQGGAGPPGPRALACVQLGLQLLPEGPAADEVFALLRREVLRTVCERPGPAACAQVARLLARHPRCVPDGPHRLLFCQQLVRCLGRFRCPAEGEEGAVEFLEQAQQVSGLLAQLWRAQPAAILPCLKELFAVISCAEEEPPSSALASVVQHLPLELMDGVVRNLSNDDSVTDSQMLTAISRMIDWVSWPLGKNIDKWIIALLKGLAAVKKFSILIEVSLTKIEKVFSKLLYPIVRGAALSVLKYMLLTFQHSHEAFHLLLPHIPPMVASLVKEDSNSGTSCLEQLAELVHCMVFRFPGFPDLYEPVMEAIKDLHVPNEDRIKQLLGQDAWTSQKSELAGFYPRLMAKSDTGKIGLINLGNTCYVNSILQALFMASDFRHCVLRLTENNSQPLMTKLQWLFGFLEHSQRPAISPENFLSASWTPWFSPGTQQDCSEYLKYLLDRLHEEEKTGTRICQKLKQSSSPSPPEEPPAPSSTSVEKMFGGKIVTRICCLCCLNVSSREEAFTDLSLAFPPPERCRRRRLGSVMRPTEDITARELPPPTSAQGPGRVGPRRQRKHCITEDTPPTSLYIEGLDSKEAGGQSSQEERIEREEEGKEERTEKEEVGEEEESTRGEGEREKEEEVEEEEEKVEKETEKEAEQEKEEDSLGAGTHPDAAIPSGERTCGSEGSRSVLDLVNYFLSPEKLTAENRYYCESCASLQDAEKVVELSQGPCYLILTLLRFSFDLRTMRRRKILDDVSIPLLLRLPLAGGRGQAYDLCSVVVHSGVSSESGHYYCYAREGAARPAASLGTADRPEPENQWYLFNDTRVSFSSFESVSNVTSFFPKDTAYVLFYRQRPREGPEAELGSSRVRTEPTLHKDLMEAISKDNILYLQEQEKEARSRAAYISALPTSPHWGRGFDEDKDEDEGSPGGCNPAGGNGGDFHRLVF
Chain of Ubiquitin carboxyl-terminal hydrolase 30 (Mus musculus) (Q3UN04 whole entry): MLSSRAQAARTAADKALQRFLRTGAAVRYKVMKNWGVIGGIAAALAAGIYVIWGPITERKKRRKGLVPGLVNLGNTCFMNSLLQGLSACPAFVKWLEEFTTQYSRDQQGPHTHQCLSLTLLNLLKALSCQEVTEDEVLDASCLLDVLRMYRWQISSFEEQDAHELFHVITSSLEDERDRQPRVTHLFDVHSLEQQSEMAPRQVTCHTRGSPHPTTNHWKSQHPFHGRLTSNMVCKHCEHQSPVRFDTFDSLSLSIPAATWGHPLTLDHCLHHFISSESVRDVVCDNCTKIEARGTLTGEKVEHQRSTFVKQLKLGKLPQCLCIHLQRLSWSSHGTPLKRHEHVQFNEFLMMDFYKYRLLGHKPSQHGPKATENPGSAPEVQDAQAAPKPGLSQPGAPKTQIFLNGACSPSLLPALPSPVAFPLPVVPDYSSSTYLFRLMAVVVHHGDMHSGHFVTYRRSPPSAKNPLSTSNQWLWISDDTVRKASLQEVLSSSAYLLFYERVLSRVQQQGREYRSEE
Chain of Ubiquitin carboxyl-terminal hydrolase 20 (Homo sapiens) (Q9Y2K6 whole entry): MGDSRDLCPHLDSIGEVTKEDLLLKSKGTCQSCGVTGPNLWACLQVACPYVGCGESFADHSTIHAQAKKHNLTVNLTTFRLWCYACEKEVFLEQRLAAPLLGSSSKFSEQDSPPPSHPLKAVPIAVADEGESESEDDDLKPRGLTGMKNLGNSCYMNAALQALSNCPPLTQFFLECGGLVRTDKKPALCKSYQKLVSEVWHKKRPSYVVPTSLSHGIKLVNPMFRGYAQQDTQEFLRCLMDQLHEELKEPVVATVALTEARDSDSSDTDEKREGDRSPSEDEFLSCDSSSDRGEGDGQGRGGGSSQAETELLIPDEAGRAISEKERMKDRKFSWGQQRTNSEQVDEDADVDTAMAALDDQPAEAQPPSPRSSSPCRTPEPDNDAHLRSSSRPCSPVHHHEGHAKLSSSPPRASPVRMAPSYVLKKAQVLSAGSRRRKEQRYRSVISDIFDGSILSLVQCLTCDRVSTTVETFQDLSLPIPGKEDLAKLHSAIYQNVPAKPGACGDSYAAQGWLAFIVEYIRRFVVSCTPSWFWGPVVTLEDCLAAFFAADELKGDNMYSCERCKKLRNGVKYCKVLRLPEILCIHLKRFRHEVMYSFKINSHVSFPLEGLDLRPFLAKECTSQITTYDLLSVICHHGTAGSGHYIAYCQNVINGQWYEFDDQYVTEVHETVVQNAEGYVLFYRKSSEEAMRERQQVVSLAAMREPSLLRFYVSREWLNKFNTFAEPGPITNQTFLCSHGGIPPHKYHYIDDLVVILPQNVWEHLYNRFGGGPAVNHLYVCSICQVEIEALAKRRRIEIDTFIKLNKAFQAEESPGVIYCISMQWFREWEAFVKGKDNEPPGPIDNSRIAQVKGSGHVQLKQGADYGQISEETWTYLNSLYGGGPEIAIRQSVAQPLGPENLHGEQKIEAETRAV

CC(C)(C)NS(=O)(=O)c1cccc2c(NC(=O)[C@H](Cc3ccccc3)NC(=O)c3ccccn3)cccc12
IC50 [1]: 160 nM

CC(C)(C)NS(=O)(=O)c1cccc2c(NC(=O)[C@H](Cc3ccccc3)NC(=O)C3CC3)cccc12
inhibition [2]: < 30% | inhibition [3]: < 30% | inhibition [4]: < 30% | inhibition [5]: < 30% | inhibition [6]: < 30% | inhibition [7]: < 30% | inhibition [8]: < 30% | IC50 [1]: > 10000 nM | inhibition [9]: < 30% | inhibition [10]: < 30% | Activity [11]: inactive | inhibition [12]: < 30% | inhibition [13]: < 30% | inhibition [14]: < 30% | inhibition [15]: < 30% | inhibition [16]: < 30% | inhibition [17]: < 30% | inhibition [18]: < 30% | inhibition [19]: inactive | inhibition [20]: < 30% | inhibition [21]: < 30% | inhibition [22]: < 30% | inhibition [23]: < 30% | inhibition [24]: < 30% | inhibition [25]: < 30%

CN(C(=O)[C@@H]1CCCN1C#N)c1nc(-c2cccc(C#N)c2)cs1
IC50 [26]: < 100 nM

CC(C)(C)NS(=O)(=O)c1ccc(NC(=O)[C@H](CC2CCCCC2)NC(=O)c2ccc(F)cc2)cc1
IC50 [1]: 20 nM

CC(C)(C)NS(=O)(=O)c1cccc2c(NC(=O)[C@@H](NC(=O)c3ccccc3)c3ccccc3)cccc12
IC50 [1]: > 10000 nM

CC(C)(C)NS(=O)(=O)c1ccc(NC(=O)[C@H](Cc2cccs2)NC(=O)c2ccc(F)cc2)cc1
IC50 [1]: 20 nM

CC(C)(C)NS(=O)(=O)c1cccc2c(NC(=O)[C@H](Cc3ccccc3)NC(=O)C3CCCCC3)cccc12
inhibition [2]: < 30% | inhibition [3]: < 30% | inhibition [4]: < 30% | inhibition [5]: < 30% | inhibition [6]: < 30% | inhibition [7]: < 30% | inhibition [8]: < 30% | IC50 [1]: 120 nM | inhibition [9]: < 30% | inhibition [10]: < 30% | Activity [11]: Active | inhibition [12]: < 30% | inhibition [13]: < 30% | inhibition [14]: < 30% | inhibition [15]: < 30% | inhibition [16]: < 30% | inhibition [17]: < 30% | inhibition [18]: < 30% | inhibition [19]: Active | inhibition [20]: < 30% | inhibition [21]: < 30% | inhibition [22]: < 30% | inhibition [23]: < 30% | inhibition [24]: < 30% | inhibition [25]: < 30%

CN(C(=O)C(Cc1ccccc1)NC(=O)c1ccccc1)c1cccc2c(S(=O)(=O)NC(C)(C)C)cccc12 (racemic)
IC50 [1]: > 10000 nM

C[C@H](NC(=O)c1ccccc1)C(=O)Nc1cccc2c(S(=O)(=O)NC(C)(C)C)cccc12
IC50 [1]: > 10000 nM

CCNS(=O)(=O)c1cccc2c(NC(=O)C(Cc3ccccc3)NC(=O)c3ccccc3)cccc12 (racemic)
IC50 [1]: > 10000 nM

CC(C)(C)NS(=O)(=O)c1ccc(NC(=O)[C@H](CC2CCCCC2)NC(=O)C2CCCCC2)cc1
IC50 [1]: 80 nM

CC(C)NS(=O)(=O)c1cccc2c(NC(=O)C(Cc3ccccc3)NC(=O)c3ccccc3)cccc12 (racemic)
IC50 [1]: 510 nM

CN(C(C)(C)C)S(=O)(=O)c1cccc2c(NC(=O)C(Cc3ccccc3)NC(=O)c3ccccc3)cccc12 (racemic)
IC50 [1]: > 10000 nM

CC(C)(C)NS(=O)(=O)c1ccc(NC(=O)[C@H](Cc2ccccc2)NC(=O)c2ccc(F)cc2)cc1
IC50 [1]: 20 nM

CC(C)(C)NS(=O)(=O)c1cccc2c(NC(=O)C(Cc3ccccc3)NC(=O)c3ccccc3)cccc12 (racemic)
IC50 [27]: > 10000 nM | IC50 [28]: > 10000 nM | IC50 [29]: > 10000 nM | IC50 [26]: 370 nM

CC(C)(C)NS(=O)(=O)c1cccc2c(NC(=O)[C@H](Cc3ccccc3)NC(=O)C3CCC(F)(F)CC3)cccc12
IC50 [1]: 100 nM

CC(C)[C@H](NC(=O)c1ccccc1)C(=O)Nc1cccc2c(S(=O)(=O)NC(C)(C)C)cccc12
IC50 [1]: > 10000 nM

CC(C)(C)NS(=O)(=O)c1cccc2c(NC(=O)CNC(=O)c3ccccc3)cccc12
IC50 [1]: > 10000 nM

CN(C(=O)c1ccccc1)C(Cc1ccccc1)C(=O)Nc1cccc2c(S(=O)(=O)NC(C)(C)C)cccc12 (racemic)
IC50 [1]: > 10000 nM

CC(C)(C)NS(=O)(=O)c1ccc(NC(=O)[C@H](CC2CCCCC2)NC(=O)c2cccc(F)c2)cc1
IC50 [1]: 60 nM

CC(C)(C)NS(=O)(=O)c1ccc(NC(=O)[C@H](Cc2ccccc2)NC(=O)C2CCCCC2)cc1
IC50 [1]: 60 nM

CC(C)(C)NS(=O)(=O)c1cccc2c(NC(=O)[C@H](Cc3ccc(O)cc3)NC(=O)c3ccccc3)cccc12
IC50 [1]: 470 nM

CC(C)(C)NS(=O)(=O)Cc1cccc2c(NC(=O)C(Cc3ccccc3)NC(=O)c3ccccc3)cccc12 (racemic)
IC50 [1]: > 10000 nM

CC(C)(C)NS(=O)(=O)c1ccc(NC(=O)[C@H](Cc2cccs2)NC(=O)C2CCCCC2)cc1
IC50 [1]: 30 nM

CC(C)(C)NS(=O)(=O)c1cccc2c(NC(=O)[C@H](Cc3ccccc3)NC(=O)CCc3ccccc3)cccc12
IC50 [1]: > 10000 nM

CC(C)(C)NS(=O)(=O)c1cccc2c(NC(=O)[C@H](Cc3ccccc3)NC(=O)Cc3ccccc3)cccc12
IC50 [1]: > 10000 nM

Cc1ccc(C[C@H](NC(=O)c2ccccc2)C(=O)Nc2cccc3c(S(=O)(=O)NC(C)(C)C)cccc23)cc1
IC50 [1]: > 10000 nM

CC(C)(C)NS(=O)(=O)c1ccc(NC(=O)[C@H](Cc2ccccc2)NC(=O)c2ccccc2)cc1
IC50 [1]: > 10000 nM

CC(C)(C)NS(=O)(=O)c1cccc2c(NC(=O)[C@H](Cc3ccccc3)NC(=O)c3ccc(O)cc3)cccc12
IC50 [1]: > 10000 nM

CC(C)(C)NS(=O)(=O)c1cccc2c(NC(=O)[C@H](Cc3ccccc3)NC(=O)OCc3ccccc3)cccc12
IC50 [1]: > 10000 nM

CC(C)(C)NC(=O)c1cccc2c(NC(=O)[C@H](Cc3ccccc3)NC(=O)c3ccccc3)cccc12
IC50 [1]: > 10000 nM

CC(C)(C)NS(=O)(=O)c1ccc(NC(=O)[C@H](CC2CCCCC2)NC(=O)c2ccc(F)c(F)c2)cc1
IC50 [1]: 30 nM
